bCat KO growth = beta-catenin-lacking colon tumor cell growth suppression; HCT116 beta-catenin knockout viability, CellTiter-Glo, 60 h; active compounds read low; viability, % at 10 µM; 140,000 tested, 1.5% active;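 active = viability at or under a set limit, the compound median less 4 SD, cut at about 6% in these data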;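 also: 0% = Hyamine 1622 control at 20 µM and 100% = untreated cell control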
PTK2B oligo ant = Pyk2 (human) oligomerization antagonism; Q14289; Q293 cells, Pyk2 FERM NanoBiT luminescence; active compounds read low; z-score (the deposit names both 25 µM and 10 µM); 99,000 tested, 0.83% active; AID 1347419;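 active = Z-score of -3 or lower, scaled per plate to the spread of control and sample wells; inactive = z-score above -3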;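 also: negative z-score means lost luminescence so less FERM oligomerization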
Target sequence (Q14289 whole entry, looked up): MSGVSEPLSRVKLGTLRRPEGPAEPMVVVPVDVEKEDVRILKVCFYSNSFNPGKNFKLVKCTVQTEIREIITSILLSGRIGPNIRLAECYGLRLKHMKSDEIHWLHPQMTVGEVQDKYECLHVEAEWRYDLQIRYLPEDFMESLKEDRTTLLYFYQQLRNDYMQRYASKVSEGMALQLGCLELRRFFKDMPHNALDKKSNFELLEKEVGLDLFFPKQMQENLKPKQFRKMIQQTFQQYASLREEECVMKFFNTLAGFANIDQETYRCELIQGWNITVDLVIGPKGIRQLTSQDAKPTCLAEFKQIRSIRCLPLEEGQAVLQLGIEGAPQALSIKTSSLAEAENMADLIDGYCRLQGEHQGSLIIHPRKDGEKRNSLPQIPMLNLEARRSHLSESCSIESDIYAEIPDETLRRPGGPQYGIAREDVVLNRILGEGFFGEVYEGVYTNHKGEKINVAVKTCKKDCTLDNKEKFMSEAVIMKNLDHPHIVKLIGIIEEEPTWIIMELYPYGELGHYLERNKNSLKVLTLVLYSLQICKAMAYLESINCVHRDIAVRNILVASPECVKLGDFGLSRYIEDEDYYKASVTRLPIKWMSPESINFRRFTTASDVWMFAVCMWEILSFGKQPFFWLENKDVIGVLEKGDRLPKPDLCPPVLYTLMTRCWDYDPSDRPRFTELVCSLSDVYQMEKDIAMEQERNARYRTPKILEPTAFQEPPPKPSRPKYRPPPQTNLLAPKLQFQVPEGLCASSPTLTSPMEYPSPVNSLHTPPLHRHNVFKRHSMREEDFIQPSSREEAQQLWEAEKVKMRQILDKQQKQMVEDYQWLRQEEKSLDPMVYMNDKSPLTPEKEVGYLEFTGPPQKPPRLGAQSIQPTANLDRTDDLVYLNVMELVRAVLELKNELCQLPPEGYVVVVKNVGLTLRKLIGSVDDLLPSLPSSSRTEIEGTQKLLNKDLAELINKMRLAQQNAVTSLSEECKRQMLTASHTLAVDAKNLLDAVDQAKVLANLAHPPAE
H69AR inhibit = growth inhibitors of human H69AR lung tumor cells | H69AR lung tumor viability, ATP luminescence, 72 h; active compounds read low | viability, % at 10 µM | 85,000 tested, 6% active | AID 598;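 active = viability at or below 40%; inactive = viability above 40%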;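 also: multidrug resistant small cell line overexpressing MRP-1 efflux transporter; 100% = mean luminescence of untreated control wells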
HUVEC inhibit = human endothelial cell proliferation inhibition. HUVEC proliferation, CellTiter-Glo luminescence, 72 h; active compounds read low. viability, % at 10 µM (by protocol). 86,000 tested, 1.1% active. AID 648;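 active = viability at or below 30%; inactive = viability above 30%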;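 also: 100% = median luminescence of DMSO-only cell control wells on each plate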
Fibroblast inh = blocks proliferation of human lung fibroblasts; LL 47 human lung fibroblast viability, ATP luminescence; active compounds read low; viability, % at 10 µM; 85,000 tested, 1.1% active; AID 719;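 active = viability at or below 50% in the single dose screen; inactive = viability above 50%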;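 also: compound exposure lasted 72 h before the ATP readout; 100% = median luminescence of untreated cell-only wells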
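Material: Human LL 47 lung fibroblast cells | Input: 1,150 cells/well | Buffer or medium: IMEM plus 15% FBS | Compound dosing: 0.1% DMSO in all compound wells | Times: Overnight cell rest, 72 h compound treatment at 37 °C | Signal: CellTiter-Glo luminescence measuring cellular ATP | Measure: % viability versus median cells-only luminescence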
PTEN del growth = growth suppressors of cells with PTEN tumor suppressor deletion; HCT116 PTEN-null viability, CellTiter-Glo, 60 h; active compounds read low; viability, % at 10 µM; 140,000 tested, 1.2% active; AID 827;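 active = viability at or below a set limit, 4 SD under the median of all tested compounds, cut at about 3.7% in these data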;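 also: PTEN knockout HCT116 line with beta catenin targeted HCT116 as companion control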
Starred values were filed as active, the others as inactive; . = not tested or not shown. Only a selection was taken, and hits are over-represented in it overall.

SMILES	bCat KO growth	PTK2B oligo ant	H69AR inhibit	HUVEC inhibit	Fibroblast inh	PTEN del growth
Cc1cc(C)c2ccc(N)nc2c1O	3.8*	0.31	14*	76	9.4*	5
CC1(C)CC(=O)C2=C(C1)NC1=C(C(=O)c3ccccc31)C2c1ccccc1 (stereo not drawn)	67	.	.	.	.	54
c1ccc(-c2nc(-c3cccnc3)n[nH]2)cc1	86	.	.	.	.	91
COc1ccc(C(C[N+](=O)[O-])c2c(-c3ccccc3)cc3ccccn23)cc1OC (stereo not drawn)	41	0.11	26*	81	66	49
O=C(CCCCn1c(=O)c2ccccc2n(Cc2ccc(Cl)cc2)c1=O)NCc1ccco1	53	-1.4	16*	52	54	42
O=C(Nc1nc2ccccc2[nH]1)c1ccc(Cl)c(S(=O)(=O)N2CCCC2)c1	25	-1.4	12*	75	73	39
OC(COCc1ccc(Cl)cc1)CN1CCN(CC(O)COCc2ccc(Cl)cc2)CC1 (stereo not drawn)	5.5*	1.6	56	34	80	6
Cn1c2c(c(=O)n(C)c1=O)[C@@]1(C(=O)Nc3ccccc31)C(C#N)=C(N)O2	79	.	.	.	.	78
O=C(Oc1cccc(NC(=O)c2ccco2)c1)c1cccc(S(=O)(=O)N2CCCCC2)c1	101	0.43	72	95	103	93
CN(C)S(=O)(=O)c1ccc(N2CCCC2)c(C(=O)Nc2nc(-c3cc(F)ccc3F)cs2)c1	77	-0.2	.	.	.	51
CCc1ccc(-c2nc(CN3CCC(C(=O)NCc4ccccc4OC)CC3)c(C)o2)cc1	21	-0.29	18*	32	66	34
CN(CC(=O)OCC(=O)c1c(N)n(C)c(=O)n(C)c1=O)S(=O)(=O)c1ccc(Cl)cc1	88	.	.	.	.	92
COc1ccccc1/C=C1\SC(=S)N(Nc2nc(C)cc(C)n2)C1=O	90	-3.8*	.	.	.	97
CC(Sc1nc(N(C)C)nc(N2CCOCC2)n1)C(=O)Nc1ccccc1 (stereo not drawn)	109	-0.06	31*	102	94	95
Cc1[nH]nc(Sc2ccccn2)c1[N+](=O)[O-]	96	.	.	.	.	99
Cc1cc(NC(=O)CSc2nc(C3CCCCC3)nc3ccccc23)no1	83	0.98	20*	100	82	85
O=C(CC(Sc1ccccc1)c1cccs1)c1ccco1 (stereo not drawn)	52	-0.09	1.9*	88	.	62
CCc1ccc(C2NC(=S)NC3=C2C(=O)N(c2ccccc2OC)C(c2ccc(CC)cc2)N3)cc1 (stereo not drawn)	75	0.81	.	.	.	71
CCOc1ccc(-c2nnn(CC(=O)Nc3ccccc3OC)n2)cc1OCC	116	-0.34	11*	42	78	99
O=C(Oc1cccc2cccnc12)c1ccc(N2C(=O)C3C4CCC(C4)C3C2=O)cc1 (stereo not drawn)	29	.	.	.	.	24
O=C(Nc1ccc(Br)cc1)C1CCN(C(=O)c2ccc(F)cc2)CC1	75	.	.	.	.	80
CCOc1ccc(Oc2c(/C=N/NC(=O)C3CC3)c(C)nn2-c2ccccc2)cc1	102	.	.	.	.	83
COC(=O)Cn1c(=NC(=O)c2ccc(Cl)s2)sc2cc(F)ccc21	61	.	.	.	.	58
CC1CCN(S(=O)(=O)c2ccc(S(=O)(=O)N3CCC4(CC3)OCCO4)cc2)CC1	94	.	.	.	.	105
Cc1ccc(NC(=O)c2ccc(NCCN)c([N+](=O)[O-])c2)cc1Cl	3.4*	.	.	.	.	4
SMILES	bCat KO growth	PTK2B oligo ant	H69AR inhibit	HUVEC inhibit	Fibroblast inh	PTEN del growth
COc1ccc2c(c1)Cc1sc(NC(=O)c3ccccc3)nc1-2	86	0.05	11*	78	99	84
Cc1ccccc1NC(=O)c1ccc(-n2cncn2)nc1	101	0.22	.	.	.	91
O=C(O)c1ccccc1SC1CC(=O)N(C2CCCCC2)C1=O (stereo not drawn)	82	.	36*	95	98	82
CC(Sc1ccc(Cl)cc1)C(=O)Nc1ccccc1-c1ccccc1 (stereo not drawn)	61	.	.	.	.	58
O=C(/C=C/c1ccc(Br)cc1)c1ccc(NC(=O)c2ccco2)cc1	1.8*	.	.	.	.	2.1*
N#Cc1ccc(-c2ccco2)nc1SCC(=O)c1ccc(Cl)cc1	68	-0.93	6.2*	38	93	69
c1ccc(CSc2nnc(-c3cccnc3)o2)cc1	96	-0.21	34*	87	100	101
CC(C)Oc1ccc(C(=O)Nc2ccc(Cl)c(S(=O)(=O)Nc3ccc(Cl)cc3)c2)cc1	3.1*	-0.1	.	.	.	3.1*
Cc1ccccc1CS(=O)(=O)c1cnc2ccccc2n1	15	1.9	16*	74	76	8
CC1=C(C)/C(=N\OS(=O)(=O)c2ccccc2)C=CC1=O	34	1.3	1.5*	3.8*	3.5*	17
Cn1cnnc1SCc1ccc(C(=O)N=Nc2c(O)n(C)c3ccccc23)cc1	93	-0.2	.	.	.	96
COc1ccc(C(=O)Nc2ccc3c(c2)C(=O)c2ccccc2C3=O)cc1OC	92	.	.	.	.	97
O=C(CSc1nc2ccccc2c(=O)n1CC1CCCO1)NCC1CCCO1 (stereo not drawn)	99	0.36	95	102	109	95
N#C/C(=C\Nc1ccccc1SC(F)(F)F)c1nc(-c2ccc(Cl)cc2)cs1	47	.	.	.	.	43
CCS(=O)(=O)N1CCN(c2cccc(C)c2C)CC1	99	0.18	94	98	95	102
O=C(NNS(=O)(=O)c1ccc(F)c(Cl)c1)c1cccc(S(=O)(=O)N2CCOCC2)c1	89	.	.	.	.	96
COc1cc(C2C3=C(CC(C)(C)CC3=O)N(C)C(=O)N2C)cc(OC)c1OC (stereo not drawn)	104	0.75	101	91	97	102
CC(C)(C)c1ccc(C(=O)NNC(=O)c2ccc(Cl)cc2)cc1	74	.	.	.	.	73
Cc1ccccc1CNC(=O)c1ccc(CSCc2ccccc2)cc1	99	-0.35	.	.	.	90
Cc1ccccc1Oc1cc(-n2ncc(Cl)c(Cl)c2=O)ncn1	1.6*	0.17	.	.	.	1.9*
CC(C)n1c(SCC(=O)N2c3ccccc3CCc3ccccc32)nc2c1c(=O)n(C)c(=O)n2C	.	.	20*	43	97	.
CCc1ccc(NC(=O)c2c(Cl)nc(C)c(Cl)c2C)cc1	86	-0.76	.	.	.	76
CC(=O)Nc1cccc(NC(=O)CSc2ncc(-c3ccc(Cl)cc3)n2Cc2ccco2)c1	57	-3.7*	78	56	99	38
COc1ccc2c3c(c(=O)oc2c1OCC(N)=O)CCCC3	87	-1.8	91	106	102	91
COc1ccc(C(=O)NCC(C)(C)SCc2c(C)cc(C)cc2C)cc1	72	-0.62	.	.	.	85
COCCN1C(=O)c2oc3ccccc3c(=O)c2C1c1ccc(OC)c(OC)c1 (stereo not drawn)	0.1*	.	102	89	102	0.2*

Assay outcomes (PubChem BioAssay)
